Source: ChEMBL document CHEMBL3425469, “Discovery of imidazo[2,1-b]thiazole HCV NS4B inhibitors exhibiting synergistic effect with other direct-acting antiviral agents” (J Med Chem, 2015)

Tests used:
[1] = test system: Hepatitis C virus; assay: Antiviral activity against Hepatitis C virus genotype 1b Con 1 infected in human HuH7 cells at 10 nM after 72 hrs by luciferase assay in presence of 0.02 nM daclatasvir; format: functional, Hepacivirus hominis, Huh-7
Procedure, shortened: (§1)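 Stable Con1 GT1b bicistronic luciferase replicon in Huh-7 cells, 8000 cells/well. Test compound and a marketed DAA or clemizole added alone or together at varied concentrations, 0.5% DMSO final. 72 h at 37°C, then luciferase read with Bright-Glo. Inhibition expressed as % of untreated control, with cytotoxicity run in parallel. CI and DRI derived by the Chou–Talalay median-effect method.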

[2] = test system: Hepatitis C virus; assay: Antiviral activity against Hepatitis C virus genotype 1b Con 1 infected in human HuH7 cells at 10 nM after 72 hrs by luciferase assay in presence of 0.08 nM daclatasvir; format: functional, Hepacivirus hominis, Huh-7; procedure, shortened: as §1
[3] = test system: Hepatitis C virus; assay: Antiviral activity against Hepatitis C virus genotype 1b Con 1 infected in human HuH7 cells at 10 nM after 72 hrs by luciferase assay in presence of 120 nM sofobuvir; format: functional, Hepacivirus hominis, Huh-7; procedure, shortened: as §1
[4] = test system: Hepatitis C virus; assay: Antiviral activity against Hepatitis C virus genotype 1b Con 1 infected in human HuH7 cells at 10 nM after 72 hrs by luciferase assay in presence of 5 uM clemizole; format: functional, Hepacivirus hominis, Huh-7; procedure, shortened: as §1
[5] = test system: Hepatitis C virus; assay: Antiviral activity against Hepatitis C virus genotype 1b Con 1 infected in human HuH7 cells at 10 nM after 72 hrs by luciferase assay in presence of 20 uM clemizole; format: functional, Hepacivirus hominis, Huh-7; procedure, shortened: as §1
[6] = test system: Hepatitis C virus; assay: Antiviral activity against Hepatitis C virus genotype 1b Con 1 infected in human HuH7 cells at 20 nM after 72 hrs by luciferase assay in presence of 0.04 nM daclatasvir; format: functional, Hepacivirus hominis, Huh-7; procedure, shortened: as §1
[7] = test system: Hepatitis C virus; assay: Antiviral activity against Hepatitis C virus genotype 1b Con 1 infected in human HuH7 cells at 20 nM after 72 hrs by luciferase assay in presence of 120 nM sofobuvir; format: functional, Hepacivirus hominis, Huh-7; procedure, shortened: as §1
[8] = test system: Hepatitis C virus; assay: Antiviral activity against Hepatitis C virus genotype 1b Con 1 infected in human HuH7 cells at 20 nM after 72 hrs by luciferase assay in presence of 5 uM clemizole; format: functional, Hepacivirus hominis, Huh-7
Procedure, shortened: (§2)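 Huh-7 cells stably carrying a GT1b Con1 bicistronic luciferase replicon, seeded at 8000 cells/well. The test compound and the partner DAA are dosed orthogonally at various concentrations, final 0.5% DMSO, then incubated 72 h at 37°C. Bright-Glo luciferase read-out gives replicon inhibition as % of untreated control. Cytotoxicity is checked in parallel by CellTiter-Fluor. CI and DRI are derived by the Chou–Talalay median-effect method.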

[9] = test system: Hepatitis C virus; assay: Antiviral activity against Hepatitis C virus genotype 1b Con 1 infected in human HuH7 cells at 20 nM after 72 hrs by luciferase assay in presence of 7.5 uM clemizole; format: functional, Hepacivirus hominis, Huh-7; procedure, shortened: as §2
[10] = test system: Hepatitis C virus; assay: Antiviral activity against Hepatitis C virus genotype 1b Con 1 infected in human HuH7 cells at 20 nM after 72 hrs by luciferase assay in presence of 15 uM clemizole; format: functional, Hepacivirus hominis, Huh-7; procedure, shortened: as §2
[11] = test system: Hepatitis C virus; assay: Antiviral activity against Hepatitis C virus genotype 1b Con 1 infected in human HuH7 cells at 20 nM after 72 hrs by luciferase assay in presence of 17.5 uM clemizole; format: functional, Hepacivirus hominis, Huh-7; procedure, shortened: as §2
[12] = test system: Hepatitis C virus; assay: Antiviral activity against Hepatitis C virus genotype 1b Con 1 infected in human HuH7 cells at 160 nM after 72 hrs by luciferase assay in presence of 7.5 uM clemizole; format: functional, Hepacivirus hominis, Huh-7; procedure, shortened: as §1
[13] = test system: Hepatitis C virus; assay: Antiviral activity against Hepatitis C virus genotype 1b Con 1 infected in human HuH7 cells at 160 nM after 72 hrs by luciferase assay in presence of 17.5 uM clemizole; format: functional, Hepacivirus hominis, Huh-7; procedure, shortened: as §1
[14] = test system: Hepatitis C virus; assay: Antiviral activity against Hepatitis C virus genotype 1b Con 1 infected in human HuH7 cells at 40 nM after 72 hrs by luciferase assay in presence of 140 nM sofobuvir; format: functional, Hepacivirus hominis, Huh-7; procedure, shortened: as §2
[15] = test system: Hepatitis C virus; assay: Antiviral activity against Hepatitis C virus genotype 1b Con 1 infected in human HuH7 cells at 40 nM after 72 hrs by luciferase assay in presence of 5 uM clemizole; format: functional, Hepacivirus hominis, Huh-7; procedure, shortened: as §2
[16] = test system: Hepatitis C virus; assay: Antiviral activity against Hepatitis C virus genotype 1b Con 1 infected in human HuH7 cells at 40 nM after 72 hrs by luciferase assay in presence of 20 uM clemizole; format: functional, Hepacivirus hominis, Huh-7; procedure, shortened: as §2
[17] = test system: Hepatitis C virus; assay: Antiviral activity against Hepatitis C virus genotype 1b Con 1 infected in human HuH7 cells at 80 nM after 72 hrs by luciferase assay in presence of 180 nM sofobuvir; format: functional, Hepacivirus hominis, Huh-7; procedure, shortened: as §2
[18] = test system: Hepatitis C virus; assay: Antiviral activity against Hepatitis C virus genotype 1b Con 1 infected in human HuH7 cells at 80 nM after 72 hrs by luciferase assay in presence of 10 uM clemizole; format: functional, Hepacivirus hominis, Huh-7; procedure, shortened: as §2
[19] = test system: Hepatitis C virus; assay: Antiviral activity against Hepatitis C virus genotype 1b Con 1 infected in human HuH7 cells at 80 nM after 72 hrs by luciferase assay in presence of 12.5 uM clemizole; format: functional, Hepacivirus hominis, Huh-7; procedure, shortened: as §2
[20] = test system: Hepatitis C virus; assay: Antiviral activity against Hepatitis C virus genotype 1b Con 1 infected in human HuH7 cells at 80 nM after 72 hrs by luciferase assay in presence of 15 uM clemizole; format: functional, Hepacivirus hominis, Huh-7; procedure, shortened: as §2
[21] = test system: Hepatitis C virus; assay: Antiviral activity against Hepatitis C virus genotype 1b Con 1 infected in human HuH7 cells at 160 nM after 72 hrs by luciferase assay in presence of 0.04 nM daclatasvir; format: functional, Hepacivirus hominis, Huh-7; procedure, shortened: as §1
[22] = test system: Hepatitis C virus; assay: Antiviral activity against Hepatitis C virus genotype 1b Con 1 infected in human HuH7 cells at 160 nM after 72 hrs by luciferase assay in presence of 30 nM sofobuvir; format: functional, Hepacivirus hominis, Huh-7; procedure, shortened: as §1
[23] = test system: Hepatitis C virus; assay: Antiviral activity against Hepatitis C virus genotype 1b harboring Q26R mutation transfected in human HuH7 cells after 72 hrs by luciferase assay; format: functional, cell-based, Hepacivirus hominis; settings: Huh-7, 72 h
Procedure, shortened: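 Huh-7 cells were transiently electroporated with genotype 1b replicon RNA carrying the specified mutation and plated at 10000 cells/well. Compounds were added at 0.5% DMSO final for 72 h at 37°C. Read-out was Bright-Glo luciferase. EC50 is the mean of two independent runs within 2-fold of each other. A reference drug EC50 was measured alongside each mutant replicon to validate it.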

[24] = test system: Hepatitis C virus; assay: Antiviral activity against Hepatitis C virus genotype 1b Con 1 infected in human HuH7 cells at 2.5 nM after 72 hrs by luciferase assay in presence of 6 nM simeprevir; format: functional, Hepacivirus hominis, Huh-7; procedure, shortened: as §1
[25] = test system: Hepatitis C virus; assay: Antiviral activity against Hepatitis C virus genotype 1b Con 1 infected in human HuH7 cells at 2.5 nM after 72 hrs by luciferase assay in presence of 0.02 nM daclatasvir; format: functional, Hepacivirus hominis, Huh-7; procedure, shortened: as §1
[26] = test system: Hepatitis C virus; assay: Antiviral activity against Hepatitis C virus genotype 1b Con 1 infected in human HuH7 cells at 2.5 nM after 72 hrs by luciferase assay in presence of 60 nM sofobuvir; format: functional, Hepacivirus hominis, Huh-7; procedure, shortened: as §1
[27] = test system: Hepatitis C virus; assay: Antiviral activity against Hepatitis C virus genotype 1b Con 1 infected in human HuH7 cells at 2.5 nM after 72 hrs by luciferase assay in presence of 120 nM sofobuvir; format: functional, Hepacivirus hominis, Huh-7; procedure, shortened: as §1
[28] = test system: Hepatitis C virus; assay: Antiviral activity against Hepatitis C virus genotype 1b Con 1 infected in human HuH7 cells at 2.5 nM after 72 hrs by luciferase assay in presence of 17.5 uM clemizole; format: functional, Hepacivirus hominis, Huh-7; procedure, shortened: as §1
[29] = test system: Hepatitis C virus; assay: Antiviral activity against Hepatitis C virus genotype 1b Con 1 infected in human HuH7 cells at 2.5 nM after 72 hrs by luciferase assay in presence of 20 uM clemizole; format: functional, Hepacivirus hominis, Huh-7; procedure, shortened: as §1
[30] = test system: Hepatitis C virus; assay: Antiviral activity against Hepatitis C virus genotype 1b Con 1 infected in human HuH7 cells at 5 nM after 72 hrs by luciferase assay in presence of 15 uM clemizole; format: functional, Hepacivirus hominis, Huh-7; procedure, shortened: as §2

With `O=C(c1nc2scc(C3CC3)n2c1Cl)N1CCN(C2CCCC2)C(=O)C1` the CI [1] was 1.14, the CI [2] was 0.69 and the CI [3] was 0.7. The CI [4] was 0.82, the CI [5] was 1.16 and the CI [6] was 0.69. It also gave a CI [7] of 0.63, a CI [8] of 0.94 and a CI [9] of 0.56. For the same molecule, the CI [10] was 0.79, the CI [11] was 1.18 and the CI [12] was 1.17. The CI [13] was 1.74, the CI [14] was 0.57 and the CI [15] was 1.03. The CI [16] was 1.2, the CI [17] was 0.43 and the CI [18] was 0.82. It also gave a CI [19] of 0.95, a CI [20] of 1 and a CI [21] of 0.42. The CI [22] was 0.89, the EC50 [23] was 350 nM and the CI [24] was 0.59. The CI [25] was 1.2, the CI [26] was 1.04 and the CI [27] was 0.9. It also gave a CI [28] of 1.36, a CI [29] of 1.45 and a CI [30] of 0.99.
